Source: ChEMBL document CHEMBL1641513, “Synthesis of sugars embodying conjugated carbonyl systems and related triazole derivatives from carboxymethyl glycoside lactones. Evaluation of their antimicrobial activity and toxicity” (Bioorg Med Chem, 2011)
≈ marks a conversion by molar mass, not a printed value. Where “and” joins values, the source holds several entries; their conditions need not be identical. Equal values may be shown once.

Tests used:
[1] = Antifungal activity against Penicillium aurantiogriseum ATCC 16025 after 24 to 48 hrs by paper disk diffusion assay; format: functional
Method in brief: (§1)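 Fungal disk diffusion per CLSI. Overnight cultures spread on potato dextrose agar. 6.4 mm paper disks each loaded with 300 μg substance in 15 μL DMSO. Actidione and amphotericin B positive controls, DMSO negative control. Incubated 25 °C for 24–48 h. Inhibition-zone diameter averaged over two replicates, scored by diameter ranges.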

[2] = Cytotoxicity against […] HII4E cells after 48 hrs by MTT assay; format: cell-based
Method in brief: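 Adherent […] hepatoma cells attached 24 h in 96-well plates, then exposed to compound 24 h. H2O2 positive control, DMSO negative control. At 48 h of culture, MTT added (0.5 mg/mL final) for 3 h. Cells washed, formazan dissolved in DMSO with 20 min shaking at room temperature. Absorbance read at 550 nm, 620 nm reference.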

[3] = tested on: Salmonella enteritidis; assay: Antibacterial activity against Salmonella enteritidis ATCC 13076 after 24 hrs by paper disk diffusion assay; format: functional, Salmonella enterica subsp. enterica serovar Enteritidis
Method in brief: (§2)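 Disk diffusion per CLSI. Overnight bacterial cultures spread on nutrient agar. 6.4 mm paper disks each loaded with 300 μg substance in 15 μL DMSO. Chloramphenicol positive control, DMSO negative control. Incubated 37 °C, 24 h. Nearest inhibition-zone diameter measured, averaged over two replicates. Scored –(<12 mm) to +++++ (≥26 mm).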

[4] = tested on: Enterococcus faecalis; assay: Antibacterial activity against Enterococcus faecalis ATCC 7080 after 24 hrs by paper disk diffusion assay; format: functional; method in brief: as §2
[5] = tested on: Listeria monocytogenes; assay: Antibacterial activity against Listeria monocytogenes ATCC 19115 after 24 hrs by paper disk diffusion assay; format: functional
Method in brief: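 Disk diffusion per CLSI, overnight culture spread on tryptone soya agar. 6.4 mm paper disks each loaded with 300 μg substance in 15 μL DMSO. Chloramphenicol positive control, DMSO negative control. Incubated 37 °C, 24 h. Inhibition-zone diameter measured, averaged over two replicates, and scored by diameter ranges.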

[6] = tested on: Staphylococcus aureus; assay: Antibacterial activity against Staphylococcus aureus ATCC 6538 after 24 hrs by paper disk diffusion assay; format: functional; method in brief: as §2
[7] = tested on: Bacillus cereus; assay: Antibacterial activity against Bacillus cereus ATCC 11778 after 24 hrs by paper disk diffusion assay; format: functional; method in brief: as §2
[8] = tested on: Bacillus subtilis; assay: Antibacterial activity against Bacillus subtilis ATCC 6633 after 24 hrs by paper disk diffusion assay; format: functional; method in brief: as §2
[9] = tested on: Aspergillus niger; assay: Antifungal activity against Aspergillus niger ATCC 16404 after 24 to 48 hrs by paper disk diffusion assay; format: functional; method in brief: as §1

## C#CCNC(=O)CO[C@H]1O[C@H](COC(C)=O)C=C(OC(C)=O)/C1=C\C(=O)OCC
[1]
  inhibition zone (IZ): < 12 mm
[2]
  IC50: 257 µg/mL (≈ 628 µM)
[3]
  diameter of the inhibition zone (DIZ): <12 mm
[4]
  diameter of the inhibition zone (DIZ): 24 mm
  inhibition zone (IZ): 24 mm
[5]
  diameter of the inhibition zone (DIZ): <12 mm
[6]
  diameter of the inhibition zone (DIZ): <12 mm
[7]
  diameter of the inhibition zone (DIZ): <12 mm
[8]
  diameter of the inhibition zone (DIZ): <12 mm
[9]
  diameter of the inhibition zone (DIZ): <12 mm

## C[C@@H]1[C@H](O)[C@@H](C)/C=C/C=C/C=C/C=C/C=C/C=C/C=C/[C@H](O[C@@H]2O[C@H](C)[C@@H](O)[C@H](N)[C@@H]2O)C[C@@H]2O[C@](O)(C[C@@H](O)C[C@@H](O)[C@H](O)CC[C@@H](O)C[C@@H](O)CC(=O)O[C@H]1C)C[C@H](O)[C@H]2C(=O)O [AMPHOTERICIN B]
[1]
  inhibition zone (IZ): > 26 mm and 26 mm
[9]
  diameter of the inhibition zone (DIZ): 22 mm
  inhibition zone (IZ): 22 mm

## CCOC(=O)/C=C1\C(OC(C)=O)=C[C@@H](COC(C)=O)O[C@@H]1OCC(=O)NCc1ccccc1
[1]
  inhibition zone (IZ): 12 mm
[2]
  IC50: 128 µg/mL (≈ 277 µM)
[3]
  diameter of the inhibition zone (DIZ): <12 mm
[4]
  diameter of the inhibition zone (DIZ): 24 mm
  inhibition zone (IZ): 24 mm
[5]
  diameter of the inhibition zone (DIZ): <12 mm
[6]
  diameter of the inhibition zone (DIZ): <12 mm
[7]
  diameter of the inhibition zone (DIZ): <12 mm
[8]
  diameter of the inhibition zone (DIZ): <12 mm
[9]
  diameter of the inhibition zone (DIZ): <12 mm

## O=C(CO[C@H]1O[C@H](CO)[C@@H](O)[C@H](O)[C@H]1O)NCc1cn(Cc2ccccc2)nn1
[2]
  IC50: 193 µg/mL (≈ 473 µM)

## C[C@@H]1C[C@@H]([C@H](O)CC2CC(=O)NC(=O)C2)C(=O)[C@@H](C)C1 [CYCLOHEXIMIDE]
[1]
  inhibition zone (IZ): > 26 mm and 26 mm
[9]
  diameter of the inhibition zone (DIZ): 43 mm
  inhibition zone (IZ): >=26 mm

## C[S+](C)[O-] [DIMETHYL SULFOXIDE]
[2]
  IC50: 199 µg/mL (≈ 2550 µM)

## O=C(CO[C@H]1O[C@H](CO)[C@H](O)[C@H](O)[C@H]1O)NCc1cn(Cc2ccccc2)nn1
[2]
  IC50: 617 µg/mL (≈ 1510 µM)

## CCCCCCCCCCCCNC(=O)CO[C@@H]1O[C@H](COC(C)=O)C=C(OC(C)=O)C1=O
[1]
  inhibition zone (IZ): > 26 mm and 33 mm
[2]
  IC50: 45 µg/mL (≈ 95.8 µM)
[3]
  diameter of the inhibition zone (DIZ): 14 mm
  inhibition zone (IZ): 14 mm
[4]
  diameter of the inhibition zone (DIZ): <12 mm
[5]
  diameter of the inhibition zone (DIZ): 14 mm
  inhibition zone (IZ): 14 mm
[6]
  diameter of the inhibition zone (DIZ): 13 mm
  inhibition zone (IZ): 13 mm
[7]
  diameter of the inhibition zone (DIZ): 16 mm
  inhibition zone (IZ): 14 mm
[8]
  diameter of the inhibition zone (DIZ): 21 mm
  inhibition zone (IZ): 18 mm
[9]
  diameter of the inhibition zone (DIZ): 40 mm
  inhibition zone (IZ): >=26 mm

## O=C(CO[C@@H]1O[C@H](CO)[C@@H](O)[C@H](O)[C@H]1O)NCc1cn(Cc2ccccc2)nn1
[2]
  IC50: 426 µg/mL (≈ 1040 µM)

## C=CCCCCn1cc(CNC(=O)CO[C@H]2O[C@H](CO)[C@H](O)[C@H](O)[C@H]2O)nn1
[2]
  IC50: 394 µg/mL (≈ 984 µM)

## C=CCNC(=O)CO[C@H]1O[C@H](COC(C)=O)C=C(OC(C)=O)/C1=C\C(=O)OCC
[2]
  IC50: 352 µg/mL (≈ 856 µM)

## CCCCCCCCCCCCNC(=O)CO[C@H]1O[C@H](COC(C)=O)C=C(OC(C)=O)/C1=C\C(=O)OCC
[1]
  inhibition zone (IZ): 12 mm
[2]
  IC50: 76 µg/mL (≈ 141 µM)
[3]
  diameter of the inhibition zone (DIZ): <12 mm
[4]
  diameter of the inhibition zone (DIZ): 22 mm
  inhibition zone (IZ): 22 mm
[5]
  diameter of the inhibition zone (DIZ): <12 mm
[6]
  diameter of the inhibition zone (DIZ): 20 mm
  inhibition zone (IZ): 20 mm
[7]
  diameter of the inhibition zone (DIZ): <12 mm
[8]
  diameter of the inhibition zone (DIZ): 12 mm
  inhibition zone (IZ): 12 mm
[9]
  diameter of the inhibition zone (DIZ): <12 mm

## CC(=O)OC[C@H]1O[C@@H](OCC(=O)NCc2cn(Cc3ccccc3)nn2)[C@H](O)[C@@H](OC(C)=O)[C@@H]1OC(C)=O
[2]
  IC50: 505 µg/mL (≈ 945 µM)

## CC(=O)OC[C@H]1O[C@H](OCC(=O)NCc2cn(Cc3ccccc3)nn2)[C@H](O)[C@@H](OC(C)=O)[C@H]1OC(C)=O
[2]
  IC50: 879 µg/mL (≈ 1640 µM)

## O=C(N[C@H](CO)[C@H](O)c1ccc([N+](=O)[O-])cc1)C(Cl)Cl [CHLORAMPHENICOL]
[3]
  diameter of the inhibition zone (DIZ): 41 mm
  inhibition zone (IZ): >=26 mm
[4]
  diameter of the inhibition zone (DIZ): 37 mm
  inhibition zone (IZ): >=26 mm
[5]
  diameter of the inhibition zone (DIZ): 33 mm
  inhibition zone (IZ): >=26 mm
[6]
  diameter of the inhibition zone (DIZ): 36 mm
  inhibition zone (IZ): >=26 mm
[7]
  diameter of the inhibition zone (DIZ): 31 mm
  inhibition zone (IZ): >=26 mm
[8]
  diameter of the inhibition zone (DIZ): 40 mm
  inhibition zone (IZ): >=26 mm

## CC(=O)OC[C@@H]1C=C(OC(C)=O)C(=O)[C@@H](OCC(=O)NCc2cn(Cc3ccccc3)nn2)O1
[2]
  IC50: 10300 µg/mL (≈ 21800 µM)

## C=CCCCCn1cc(CN(CC=C)C(=O)CO[C@H]2O[C@H](COCC=C)[C@H](OCC=C)[C@H](O)[C@H]2OCC=C)nn1
[2]
  IC50: 1190 µg/mL (≈ 2120 µM)

## C=CCCCCn1cc(CNC(=O)CO[C@H]2O[C@H](COC(C)=O)[C@H](OC(C)=O)[C@H](OC(C)=O)[C@H]2O)nn1
[2]
  IC50: 63 µg/mL (≈ 120 µM)

## CC(=O)OC[C@@H]1C=C(OC(C)=O)C(=O)[C@@H](OCC(=O)NCc2ccccc2)O1
[2]
  IC50: 163 µg/mL (≈ 416 µM)

## C#CCNC(=O)CO[C@H]1O[C@H](COC(C)=O)C=C(OC(C)=O)C1=O
[2]
  IC50: 282 µg/mL (≈ 831 µM)

## CCOC(=O)/C=C1\C(OC(C)=O)=C[C@@H](COC(C)=O)O[C@@H]1OCC(=O)NCc1cn(Cc2ccccc2)nn1
[2]
  IC50: 12000 µg/mL (≈ 22100 µM)

## CC(=O)OC[C@H]1O[C@H](OCC(=O)NCc2cn(Cc3ccccc3)nn2)[C@H](O)[C@@H](OC(C)=O)[C@@H]1OC(C)=O
[2]
  IC50: 69 µg/mL (≈ 129 µM)

## CCCCCCCCCCCCNC(=O)CO[C@H]1O[C@H](COC(C)=O)C=C(OC(C)=O)C1=O
[1]
  inhibition zone (IZ): > 26 mm and 30 mm
[2]
  IC50: 136 µg/mL (≈ 290 µM)
[3]
  diameter of the inhibition zone (DIZ): <12 mm
[4]
  diameter of the inhibition zone (DIZ): 24 mm
  inhibition zone (IZ): 24 mm
[5]
  diameter of the inhibition zone (DIZ): 17 mm
  inhibition zone (IZ): 17 mm
[6]
  diameter of the inhibition zone (DIZ): 17 mm
  inhibition zone (IZ): 17 mm
[7]
  diameter of the inhibition zone (DIZ): 39 mm
  inhibition zone (IZ): >=26 mm
[8]
  diameter of the inhibition zone (DIZ): 40 mm
  inhibition zone (IZ): >=26 mm
[9]
  diameter of the inhibition zone (DIZ): 12 mm
  inhibition zone (IZ): 12 mm

## OO [HYDROGEN PEROXIDE]
[2]
  IC50: 2 µg/mL (≈ 58.8 µM)
